Results on one molecule are retold here after ChEMBL document CHEMBL4017487, “Design and Synthesis of γ- and δ-Lactam M1 Positive Allosteric Modulators (PAMs): Convulsion and Cholinergic Toxicity of an M1-Selective PAM with Weak Agonist Activity” (J Med Chem, 2017).

The test system of one data set is Plasma. Description: Unbound plasma concentration in scopolamine-induced memory impairment Wistar rat model at 0.32 mg/kg, sc measured after 1.25 hrs by LC-MS/MS analysis. The format is ADME, organism-based. To be noted: in vivo. In a few lines:
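Rats from a satellite group of the scopolamine (0.32 mg/kg) Morris water maze study, N = 2/dose. Dosed sc as a solution in 20% hydroxypropyl β-cyclodextrin. Compound concentrations measured in plasma only at T = 1.25 h.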

Data set [1] deals with Canis familiaris. Description: Cholinergic toxicity in dog assessed as transient salivation at 5 mg/kg, po administered as single dose using spray dried dispersion formulation after 1 to 4 hrs. The following applies: in vivo. The format is organism-based, Canis lupus familiaris. In a few lines: (§1)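 Dog single oral dose escalation: 1/sex at 5 mg/kg for each formulation; 1 female at 15 mg/kg. Spray-dried dispersion: 23% drug loading with 0.5% methylcellulose and 100 mM citrate buffer. Clinical signs timed in approximate hours postdose; unbound plasma Cmax.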

Data set [2] deals with Canis familiaris. Description: Unbound AUC (0 to 24 hrs) in dog plasma at 5 mg/kg, po administered as single dose using hydroxypropyl cellulose/docusate sodium formulation. The format is ADME, organism-based, Canis lupus familiaris. To be noted: in vivo. In a few lines: (§2)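 Dogs given a single oral 5 mg/kg dose as a nanosuspension (hydroxypropyl cellulose SL, 0.05% docusate sodium in purified water), 1/sex. Unbound plasma Cmax and AUC determined, with clinical signs monitored at approximate hours postdose.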

In data set [3] the target is T1, Muscarinic acetylcholine receptor M2 (Homo sapiens, UniProt P08172).
T1 sequence (P08172 whole entry): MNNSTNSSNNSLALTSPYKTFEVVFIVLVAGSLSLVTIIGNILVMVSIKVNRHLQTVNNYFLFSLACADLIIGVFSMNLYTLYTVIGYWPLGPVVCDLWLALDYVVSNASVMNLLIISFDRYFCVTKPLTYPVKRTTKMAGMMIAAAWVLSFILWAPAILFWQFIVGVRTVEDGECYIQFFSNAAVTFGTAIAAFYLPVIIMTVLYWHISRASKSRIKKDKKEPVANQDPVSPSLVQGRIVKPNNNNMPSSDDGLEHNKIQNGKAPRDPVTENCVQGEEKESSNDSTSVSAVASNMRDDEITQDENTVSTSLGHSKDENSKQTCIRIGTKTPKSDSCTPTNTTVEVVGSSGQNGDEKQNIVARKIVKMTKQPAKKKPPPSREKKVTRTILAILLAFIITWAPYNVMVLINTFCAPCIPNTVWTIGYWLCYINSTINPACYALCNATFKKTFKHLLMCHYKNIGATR
Description: Positive allosteric modulation of human muscarinic acetylcholine receptor M2 expressed in CHO cells assessed as increase in acetylcholine-induced cAMP accumulation up to 10 uM after 2 hrs by cAMP-Glo assay. The format is cell-based. Put shortly:
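Recombinant functional human M2–M5 assays, each run in agonist and PAM modes at concentrations up to 10 μM.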

Data set [4] deals with Rattus norvegicus. Description: Toxicity in rat assessed as unbound plasma concentration required for convulsions at 45 mg/kg, po administered as single dose after 1 to 6 hrs. It counts as organism-based. The following applies: in vivo.
Data set [5] concerns Rattus norvegicus. Description: Cholinergic toxicity in rat at 1 to 5 mg/kg, po administered as single dose. The following applies: in vivo. It counts as organism-based. In a few lines: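 Rat single oral dose escalation, 3/sex/dose. 1 and 5 mg/kg as a 0.5% methylcellulose suspension; 15 and 45 mg/kg as a nanosuspension (1.25% w/v hydroxypropyl cellulose SL, 0.05% docusate sodium in water).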

Data set [6] deals with Canis familiaris. Description: Unbound Cmax in dog plasma at 5 mg/kg, po administered as single dose using hydroxypropyl cellulose/docusate sodium formulation. It counts as ADME, organism-based, Canis lupus familiaris. To be noted: in vivo. In a few lines:
as §2

Data set [7] has as its target T2, Muscarinic acetylcholine receptor M1 (Homo sapiens, UniProt P11229).
T2 sequence (P11229 whole entry): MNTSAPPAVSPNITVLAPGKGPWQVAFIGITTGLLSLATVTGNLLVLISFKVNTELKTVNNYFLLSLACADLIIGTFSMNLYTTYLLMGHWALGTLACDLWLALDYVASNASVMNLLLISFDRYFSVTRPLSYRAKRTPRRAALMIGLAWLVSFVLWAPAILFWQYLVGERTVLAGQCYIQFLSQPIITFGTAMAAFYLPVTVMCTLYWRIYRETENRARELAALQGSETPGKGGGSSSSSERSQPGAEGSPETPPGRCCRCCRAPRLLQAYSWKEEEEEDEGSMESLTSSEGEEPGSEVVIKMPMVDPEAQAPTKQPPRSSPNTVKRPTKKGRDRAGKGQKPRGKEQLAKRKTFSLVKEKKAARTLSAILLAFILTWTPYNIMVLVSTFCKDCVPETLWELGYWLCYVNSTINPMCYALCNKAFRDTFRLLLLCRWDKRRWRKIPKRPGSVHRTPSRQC
Description: Positive allosteric modulation of human muscarinic acetylcholine receptor M1 expressed in CHO cells assessed as increase in acetylcholine-induced calcium mobilization by measuring functional co-operativity with acetylcholine preincubated for 10 mins followed by acetylcholine addition by Fluo-8-AM dye based FLIPR assay. The format is ADME, cell-based. Put shortly: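 In FLIPR calcium-mobilization data, ACh concentration–response curves with and without test compound were fitted with the Black/Leff operational model. α gives the change in receptor affinity for ACh, and β gives the change in efficacy, the functional cooperativity.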
A general note: Calcium flux is commonly read through the fluorescence of an indicator in the cells.

The subject of a further data set is Brain. Description: Unbound brain concentration in scopolamine-induced memory impairment Wistar rat model at 1 mg/kg, sc measured after 1.25 hrs by LC-MS/MS analysis. To be noted: in vivo. It counts as ADME, organism-based.
In data set [8] the target is T2, Muscarinic acetylcholine receptor M1. Description: Agonist activity at human muscarinic acetylcholine receptor M1 expressed in CHO cells assessed as increase in calcium mobilization at 13 uM incubated for 10 mins by Fluo-8-AM dye based FLIPR assay relative to control. It counts as cell-based. To be noted: read-out: %max.
Data set [9] has as its system Canis familiaris. Description: Cholinergic toxicity in dog assessed as circling behaviour at 5 mg/kg, po administered as single dose using spray dried dispersion formulation after 4.3 hrs. The format is organism-based, Canis lupus familiaris. To be noted: in vivo. In a few lines: as §1
The nature of data set [10]: Intrinsic clearance in human liver microsomes. To be noted: read-out: CLH. It counts as ADME, microsome.

Structures are written as SMILES.

For the molecule `Cc1cc2c(cc1Cc1ccc(-c3cocn3)cc1)C(=O)N([C@H]1CCOC[C@@H]1O)C2`, the “Cp(f)” value in the data set with Plasma was 17 nM; in the data set on Rattus norvegicus [4], 2310 nM. Moreover, the Activity result in the data set with Canis familiaris [1] is given as “Toxic”; in data set [3] it was “Not Active”; in the data set on Rattus norvegicus [5], “Non-Toxic”; with Canis familiaris [9] it was “Toxic”. This molecule yielded a fAUC in the data set on Canis familiaris [2] of 3.37 µM·h. The molecule further yielded a fCmax with Canis familiaris [6] of 303 nM. Also, in data set [7], the “log(activity)” value is 2.3. Moreover, in the data set with Brain, the “Drug uptake(free)” value stood at 13 nM. In data set [8], the Emax at 13 µM turned out to be 23%. The CLint scaled in data set [10] was less than 8 mL/min/kg.
